ChEMBL document CHEMBL1121384, “Synthesis and psychoanaleptic properties of new compounds structurally related to diphenhydramine” (J Med Chem, 1980)
Where a name gives a salt, the structure may show the parent alone.

Columns and labels:
[1] = Ratio of LD50/ED50; format: ADME
[2] = test system: Mus musculus; experiment: Toxicity administered perorally was measured in mice; format: organism-based; details: in vivo, po
Outline: (§1)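 Male Swiss mice (18-20 g) were given compound orally in 0.5% carboxymethylcellulose, in groups of four at 200, 400, 800 and 1600 mg/kg. LD50 was taken from mortality; vehicle controls were included.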

[3] = test system: Mus musculus; experiment: Increase of exploratory behavior of mice by administering compound perorally; format: functional
Outline: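 Male Swiss mice (18-20 g) were dosed orally in 0.5% carboxymethylcellulose and placed singly in photobeam boxes with two crossed beams. Beam breaks were counted over the first 5 min. ED50 is the dose raising counts by 50% over vehicle controls, fitted by least squares from four groups of 10 mice on doses spaced by ratio 2.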

[4] = species: Cavia porcellus; experiment: In vitro anticholinergic activity was determined by acetylcholine induced contraction of guinea pig ileum; format: functional; details: read-out: pA2 (converted)
Outline: (§2)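 Terminal ileum strips from guinea pigs (250-300 g) killed by a blow to the neck were hung in Tyrode solution at 32 °C, gassed with 95% O2/5% CO2.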

[5] = species: Cavia porcellus; experiment: In vitro antihistaminic activity was determined by histamine induced contraction of guinea pig ileum; format: functional; details: for Kb: Cavia porcellus, Ileum, read-out: pA2 (converted); outline: as §2
[6] = Group toxicity is the ratio of the LD50 values of isolated mice to that of grouped mice; format: organism-based; details: mouse, in vivo; read-out: Group toxicity
Outline: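 Male Swiss mice (18-20 g) were dosed orally in 0.5% carboxymethylcellulose. Groups of 10 were then either crowded in small boxes (8.5 × 18 × 8.5 cm, four air holes) or kept isolated under usual housing, and mortality was read at 6 h. Ratio = LD50 isolated / LD50 grouped, from six doses spaced by ratio 2, computed by Kärber's method.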

[7] = test system: Mus musculus; experiment: Narcosis antagonism was measured as the dose required to lower by 50% the duration of narcosis in mice after peroral administration; format: functional; details: po
[8] = test system: Canis familiaris; experiment: Sympathomimetic action was evaluated from the increase of the femoral arterial blood pressure and of the cardiac uM/kg changes were < 10%; format: functional, Canis lupus familiaris
Outline: (§3)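 Mongrel dogs of both sexes were given compound intravenously in 0.5% carboxymethylcellulose. Hypertension and tachycardia were recorded. Values are doses in μmol/kg.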

[9] = test system: Mus musculus; experiment: Toxicity was measured as Lethal Dose 50 by administering to mice perorally; format: organism-based; details: in vivo, po; outline: as §1
[10] = test system: Canis familiaris; experiment: Sympathomimetic action was evaluated from the increase of the femoral arterial blood pressure and of the cardiac uM/kg changes were <10%; format: functional, Canis lupus familiaris; outline: as §3
[11] = species: Rattus norvegicus; experiment: Anorexic activity was measured as the dose required to lower by 50% the consumption of control group in rat; No activity at this dose; format: functional
Outline: (§4)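 Male Wistar rats (100-120 g) given chocolate milk to drink for 6 h once a week over 6 weeks. In the last 4 weeks, compounds in 0.5% aqueous carboxymethylcellulose were given orally before each session in a Latin square design. ED50 is the dose cutting consumption by 50% vs vehicle controls, fitted by least squares from three groups (24 rats) on doses spaced by ratio 2.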

[12] = test system: Canis familiaris; experiment: Sympathomimetic action was evaluated from the increase of the cardiac rhythm after intravenous injection in dog; format: functional, Canis lupus familiaris; outline: as §3
[13] = test system: Canis familiaris; experiment: Sympathomimetic action was evaluated from the increase of the femoral arterial blood pressure after intravenous injection in dog; format: functional, Canis lupus familiaris; outline: as §3
[14] = species: Rattus norvegicus; experiment: Anorexic activity was measured as the dose required to lower by 50% the consumption of control group in rat; format: functional; outline: as §4

## Cl.NC(=O)CCN1CCN(CCOC(c2ccccc2)c2ccccc2)CC1
[1]
  selectivity ratio: 12
[2]
  LD50: 2.1 mmol/kg
[3]
  ED50: 0.17 mmol/kg

## O=C(O)/C=C\C(=O)O.O=C(O)/C=C\C(=O)O.O=C(O)CCN1CCN(CCOC2c3ccccc3-c3ccccc32)CC1
[1]
  selectivity ratio: 10
[2]
  LD50: 2.3 mmol/kg
[3]
  ED50: 0.23 mmol/kg

## CCOC(=O)CCN1CCN(CCOC(c2ccc(F)cc2)c2ccc(F)cc2)CC1.Cl
[1]
  selectivity ratio: 20
[4]
  Kb: 0.309 µM
[2]
  LD50: 1.2 mmol/kg
[5]
  Kb: 0.00724 µM
[3]
  ED50: 0.06 mmol/kg
[6]
  selectivity ratio: 0.4
[7]
  ED50: ~200 µmol/kg
[8]
  Activity: 0

## CCOC(=O)CCN1CCN(CCOC(c2ccccc2)c2ccc([N+](=O)[O-])cc2)CC1.Cl (configuration not stated)
[3]
  ED50: 0.5 mmol/kg
[9]
  LD50: 3 M/kg

## CCCC(OCCN1CCN(CCC(=O)O)CC1)c1ccccc1.O=C(O)/C=C\C(=O)O.O=C(O)/C=C\C(=O)O (configuration not stated)
[1]
  selectivity ratio: > 28
[4]
  Kb: 1.95 µM
[2]
  LD50: > 2.8 mmol/kg
[5]
  Kb: 3.55 µM
[3]
  ED50: 0.1 mmol/kg

## O=C(O)/C=C\C(=O)O.O=C(O)/C=C\C(=O)O.O=C(O)CCCCN1CCN(CCOC(c2ccccc2)c2ccc(F)cc2)CC1 (configuration not stated)
[1]
  selectivity ratio: 40
[2]
  LD50: 2.2 mmol/kg
[3]
  ED50: 0.05 mmol/kg

## Cl.O=C(O)CCCN1CCN(CCOC(c2ccccc2)c2ccccc2)CC1
[2]
  LD50: 3.4 mmol/kg
[3]
  ED50: 0.17 mmol/kg

## O=C([O-])CCN1CCN(CCOC(c2ccccc2)c2ccccc2)CC1.[Na+]
[1]
  selectivity ratio: 17
[4]
  Kb: 115 µM
[2]
  LD50: 3.6 mmol/kg
[5]
  Kb: 0.759 µM
[3]
  ED50: 0.21 mmol/kg
[6]
  selectivity ratio: 0.6
[7]
  ED50: > 500 µmol/kg
[10]
  Activity: 0

## CCOC(=O)CCN1CCN(CCCOC(c2ccccc2)c2ccccc2)CC1.Cl
[1]
  selectivity ratio: 18
[2]
  LD50: 1.8 mmol/kg
[3]
  ED50: 0.1 mmol/kg

## O=C(O)/C=C\C(=O)O.O=C(O)/C=C\C(=O)O.O=C(O)CCN1CCN(CCOC(c2ccccc2)c2ccc(Cl)cc2)CC1 (configuration not stated)
[1]
  selectivity ratio: 32
[2]
  LD50: 1.6 mmol/kg
[3]
  ED50: 0.05 mmol/kg

## O=C(CN1CCN(CCOC(c2ccccc2)c2ccccc2)CC1)N1CCN(Cc2ccc3c(c2)OCO3)CC1.O=C(O)/C=C\C(=O)O.O=C(O)/C=C\C(=O)O
[1]
  selectivity ratio: 23
[2]
  LD50: 0.7 mmol/kg

## O=C([O-])CN1CCN(CCOC(c2ccccc2)c2ccccc2)CC1.[Na+]
[2]
  LD50: 4.3 mmol/kg
[3]
  ED50: 0.5 mmol/kg

## O=C(O)/C=C\C(=O)O.O=C(O)/C=C\C(=O)O.O=C(O)CCN1CCN(CCOC(c2ccccc2)c2cccc(C(F)(F)F)c2)CC1 (configuration not stated)
[1]
  selectivity ratio: 6
[2]
  LD50: 1.8 mmol/kg
[3]
  ED50: 0.3 mmol/kg

## COc1ccccc1C(OCCN1CCN(CCC(=O)O)CC1)c1ccccc1.O=C(O)/C=C\C(=O)O.O=C(O)/C=C\C(=O)O (configuration not stated)
[2]
  LD50: 2.2 mmol/kg
[3]
  ED50: 0.5 mmol/kg

## O=C(CN1CCN(CCOC(c2ccccc2)c2ccccc2)CC1)N1CCOCC1.O=C(O)/C=C\C(=O)O.O=C(O)/C=C\C(=O)O.O=C(O)/C=C\C(=O)O
[1]
  selectivity ratio: 8
[2]
  LD50: 1.2 mmol/kg
[3]
  ED50: 0.15 mmol/kg

## COc1cc(C(OCCN2CCN(CCC(=O)O)CC2)c2ccccc2)cc(OC)c1OC.O=C(O)/C=C\C(=O)O.O=C(O)/C=C\C(=O)O (configuration not stated)
[2]
  LD50: 2.3 mmol/kg
[3]
  ED50: 0.5 mmol/kg

## O=C(O)/C=C\C(=O)O.O=C(O)/C=C\C(=O)O.O=C(O)CN1CCN(CCOC(c2ccccc2)c2ccc(F)cc2)CC1 (configuration not stated)
[1]
  selectivity ratio: 28
[2]
  LD50: 2.8 mmol/kg
[3]
  ED50: 0.1 mmol/kg

## Cc1ccc(C(OCCN2CCN(CCC(=O)O)CC2)c2ccccc2)cc1.O=C(O)/C=C\C(=O)O.O=C(O)/C=C\C(=O)O (configuration not stated)
[1]
  selectivity ratio: 14
[2]
  LD50: 2.3 mmol/kg
[3]
  ED50: 0.16 mmol/kg

## O=C(O)/C=C\C(=O)O.O=C(O)/C=C\C(=O)O.O=C(O)CCN1CCN(CCOC(c2ccccc2)c2ccc(F)cc2)CC1 (configuration not stated)
[11]
  ED50: > 60 µmol/kg
[1]
  selectivity ratio: 37
[4]
  Kb: 7.24 µM
[2]
  LD50: 1.3 mmol/kg
[5]
  Kb: 0.224 µM
[3]
  ED50: 0.04 mmol/kg
[6]
  selectivity ratio: 1.7
[7]
  ED50: > 650 µmol/kg
[8]
  Activity: 0

## O=C(O)/C=C\C(=O)O.O=C(O)/C=C\C(=O)O.O=C(O)CCN1CCN(CCOC(c2ccc(F)cc2)c2ccc(F)cc2)CC1
[1]
  selectivity ratio: 23
[2]
  LD50: 1.1 mmol/kg
[3]
  ED50: 0.05 mmol/kg

## Cl.N#CCCN1CCN(CCOC(c2ccccc2)c2ccccc2)CC1
[1]
  selectivity ratio: 7
[2]
  LD50: 0.7 mmol/kg
[3]
  ED50: 0.1 mmol/kg

## O=C(O)/C=C\C(=O)O.O=C(O)/C=C\C(=O)O.O=C(O)CCCN1CCN(CCOC(c2ccccc2)c2ccc(F)cc2)CC1 (configuration not stated)
[1]
  selectivity ratio: 34
[2]
  LD50: 1.9 mmol/kg
[3]
  ED50: 0.06 mmol/kg

## COc1ccc(CN(CCN(C)C)c2ccccn2)cc1 [PYRILAMINE MALEATE]
[4]
  Kb: 3.98 µM
[5]
  Kb: 0.000417 µM

## CC(N)Cc1ccccc1.O=S(=O)(O)O (racemic) [AMPHETAMINE SULFATE]
[4]
  Kb: > 1000 µM
[5]
  Kb: 13.5 µM
[12]
  Increase: 30%
[13]
  Increase: 50%
[14]
  ED50: 13 µmol/kg
[6]
  selectivity ratio: 5.3
[7]
  ED50: 20 µmol/kg

## CCOC(=O)CCN1CCN(CCOC(c2ccccc2)c2ccccc2Cl)CC1.Cl (configuration not stated)
[2]
  LD50: 3.2 mmol/kg
[5]
  pA2: 7.25
[3]
  ED50: 0.5 mmol/kg

## O=C(O)CCN1CCN(CCOCc2ccccc2)CC1
[2]
  LD50: > 5.5 mmol/kg
[3]
  ED50: 0.5 mmol/kg
